Results on 19 molecules are retold here after ChEMBL document CHEMBL2021762, “Derivatives of 8-hydroxyquinoline--antibacterial agents that target intra- and extracellular Gram-negative pathogens” (Bioorg Med Chem Lett, 2012).

For data set [1], the system named is Yersinia pseudotuberculosis. Put plainly: Inhibition of type 3 secretion in Yersinia pseudotuberculosis at 20 uM by reporter gene assay. In short, it runs like this: (§1)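 Y. pseudotuberculosis T3S-linked reporter-gene screen, luminescence read on filter-based plate reader; compounds added from DMSO solutions. Tested at 10, 20, 50 and 100 µM, expressed as percent inhibition. EC50 taken from dose-response curves. Activity also checked with detergent present to exclude aggregation.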
(In a reporter assay the amount or activity of a reporter protein is the signal.)

For data set [2], the system named is Yersinia pseudotuberculosis. Briefly: Inhibition of type 3 secretion in Yersinia pseudotuberculosis at 50 uM by reporter gene assay. In short, it runs like this:
as §1

Data set [3] deals with Yersinia pseudotuberculosis. Put plainly: Inhibition of type 3 secretion in Yersinia pseudotuberculosis at 10 uM by reporter gene assay. A digest of the protocol: as §1
In data set [4] the test system is Yersinia pseudotuberculosis. Briefly: Inhibition of type 3 secretion in Yersinia pseudotuberculosis at 100 uM by reporter gene assay. In short, it runs like this: as §1
Data set [5] addresses Tyrosine-protein phosphatase YopH (Yersinia pseudotuberculosis serotype I (strain IP32953)) (UniProt P08538). Put plainly: Inhibition of Yersinia pseudotuberculosis phosphatase activity of secreted YopH at 100 uM. A digest of the protocol:
(§2)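 Phosphatase activity of YopH secreted by Y. pseudotuberculosis, measured at 10, 20, 50 and 100 µM; expressed as percent inhibition. Some runs used HCl salt form.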

Data set [6] can be described thus: Cytotoxicity against human HeLa cells assessed as cell viability at 2 time MIC. It counts as cell-based. To be noted: read-out: Activity.
Data set [7] can be described thus: (§3) Inhibition of type 3 secretion in Yersinia pseudotuberculosis by reporter gene assay. A digest of the protocol: as §1
Data set [8] concerns Yersinia pseudotuberculosis. Described as §3. In short, it runs like this: as §1
For data set [9], the target named is Tyrosine-protein phosphatase YopH (Yersinia pseudotuberculosis serotype I (strain IP32953)) (UniProt P08538). Put plainly: Inhibition of Yersinia pseudotuberculosis phosphatase activity of secreted YopH at 50 uM. A digest of the protocol:
as §2

Data set [10] shares this target. Put plainly: Inhibition of Yersinia pseudotuberculosis phosphatase activity of secreted YopH at 10 uM. In short, it runs like this: as §2
Data set [11] relates to Yersinia pseudotuberculosis. Put plainly: Antibacterial activity against T3S deficient Yersinia pseudotuberculosis infected in mouse J774 cells assessed as increase of host cell viability at 3.1 to 25 uM. Format: functional, organism-based. In short, it runs like this:
(§4)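 J774 macrophages infected with Y. pseudotuberculosis, wild-type (pIB102) or T3S-deficient mutant (pIB604); uninfected control included. Viability read with CalceinAM fluorescence (green conversion in healthy cells). 100% = uninfected cells given DMSO alone.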

Data set [12] has as its system Yersinia pseudotuberculosis. Put plainly: Antibacterial activity against wild type Yersinia pseudotuberculosis infected in mouse J774 cells assessed as increase of host cell viability at 3.1 to 25 uM. Format: functional, organism-based. A digest of the protocol: as §4
For data set [13], the target named is Tyrosine-protein phosphatase YopH (Yersinia pseudotuberculosis serotype I (strain IP32953)) (UniProt P08538). Put plainly: Inhibition of Yersinia pseudotuberculosis phosphatase activity of secreted YopH. A digest of the protocol:
as §2

Data set [14] relates to HeLa. Briefly: Cytotoxicity against human HeLa cells assessed as change in morphology by fluorescence microscopy. It counts as cell-based. A digest of the protocol: (§5)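 HeLa cells infected with C. trachomatis […] and incubated with compound in a dilution series, with a DMSO-treated control. Chlamydial inclusions are immunostained green and HeLa cells counterstained red. Inclusion size and number and HeLa cell morphology are judged by fluorescence microscopy. MIC is read from the absence of visible inclusions.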

Data set [15] has as its system HeLa. Briefly: Cytotoxicity against human HeLa cells assessed as visible inclusions by fluorescence microscopy. It counts as cell-based. In short, it runs like this: as §5
For data set [16], the system named is J774. Briefly: Cytotoxicity against mouse J774 cells assessed as cell viability at 3.1 to 25 uM. Format: cell-based. To be noted: j774, 25 µM.
Data set [17] relates to Chlamydia trachomatis. Briefly: Antibacterial activity against Chlamydia trachomatis infected in HeLa cells at 100 uM up to 6 hrs. It counts as functional, organism-based.
Data set [18] has as its system Chlamydia trachomatis. Briefly: Antibacterial activity against Chlamydia trachomatis infected in HeLa cells assessed as reduction of inclusions size at 1.56 uM by fluorescence microscopy analysis. Format: functional, organism-based. A digest of the protocol: as §5
For data set [19], the system named is Chlamydia trachomatis. Briefly: Antibacterial activity against Chlamydia trachomatis infected in HeLa cells. Format: functional. A digest of the protocol: as §5
In data set [20] the target is Tyrosine-protein phosphatase YopH (Yersinia pseudotuberculosis serotype I (strain IP32953)) (UniProt P08538). Briefly: Inhibition of Yersinia pseudotuberculosis phosphatase activity of secreted YopH at 20 uM. A digest of the protocol:
as §2

Data set [21] deals with Chlamydia trachomatis. Put plainly: Antibacterial activity against Chlamydia trachomatis infected in HeLa cells at 50 uM up to 6 hrs. It counts as functional, organism-based.

≈ marks a conversion by molar mass, not a printed value. Where “and” joins values, the source holds several entries; their conditions need not be identical. Identical values can stand only once. Calls of active or inactive are those of the source. The calls are words filed in the database; no cut-off is given here.

Chain of Tyrosine-protein phosphatase YopH (Yersinia pseudotuberculosis serotype I (strain IP32953)) (P08538 whole entry): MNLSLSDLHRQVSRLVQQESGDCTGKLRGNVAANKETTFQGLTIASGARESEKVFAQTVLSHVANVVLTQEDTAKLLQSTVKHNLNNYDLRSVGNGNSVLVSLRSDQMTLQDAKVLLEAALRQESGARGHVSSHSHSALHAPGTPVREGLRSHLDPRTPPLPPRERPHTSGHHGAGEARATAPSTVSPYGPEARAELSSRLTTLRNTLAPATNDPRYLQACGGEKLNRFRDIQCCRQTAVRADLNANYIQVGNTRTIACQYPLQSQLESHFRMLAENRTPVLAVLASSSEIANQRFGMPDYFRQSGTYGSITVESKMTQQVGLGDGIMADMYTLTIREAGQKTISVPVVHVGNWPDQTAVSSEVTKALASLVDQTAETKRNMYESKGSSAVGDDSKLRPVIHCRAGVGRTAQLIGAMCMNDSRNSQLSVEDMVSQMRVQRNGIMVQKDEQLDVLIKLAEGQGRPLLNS

In general, inhibition refers to how much of the control response was suppressed. Consider `Oc1c(CN2CCN(c3ccccc3)CC2)cc(Cl)c2cccnc12`, for which the inhibition entry in [1] and in data set [3] was “inactive” in each case. Moreover, the inhibition in data set [2] is 14% and 22%.
In the case of `CCOc1ccccc1N1CCN(Cc2cc(Cl)c3cccnc3c2O)CC1`, the inhibition entry in data set [1] and in data set [3] was “inactive” each time. Further, the inhibition came to 37% in data set [2] and 89% in data set [4].
For the molecule `O=[N+]([O-])c1ccc(O)c(CN2CCN(c3ccccc3)CC2)c1`, the inhibition result in data set [1], in data set [2], in [4] and in data set [3] was “inactive” throughout.
Take `Oc1c(CN2CCN(c3ccc(F)cc3)CC2)cc(Cl)c2cccnc12`: the inhibition result in [1] and in data set [3] was “inactive” each time. The figures for the inhibition in data set [2] and in data set [4] were 93% and 97%, respectively.
On to `Oc1c(CN2CCN(c3ccc(F)cc3)CC2)cc(Br)c2cccnc12`, for which the inhibition result in data set [1] and in data set [3] was “inactive” each time. Also, the inhibition in data set [2] came to 78%; in [4] it was 89%.
`O=[N+]([O-])c1ccc(O)c(CN2CCN(c3ccc(Cl)cc3)CC2)c1`: the inhibition result in [1], in data set [2], in [4] and in data set [3] was “inactive” each time.
The term EC50 denotes the concentration needed to bring the measured effect to its halfway point. The low end stands for higher potency in that assay, the high end for lower potency in that assay. In general, MIC refers to the least concentration at which growth counts as inhibited. As to `O=[N+]([O-])c1cc(CN2CCN(c3ccc(F)cc3)CC2)c(O)c2ncccc12`, the inhibition in data set [5] is 94% and 83%; in data set [8], “Dose-dependent effect”; in data set [9], 88% and 81%; in data set [10], 17% and 38%; in [13] it was “Dose-dependent effect”; in data set [20], 56% and 66%. In [6], the viability turned out to be 90.2%. In data set [7], the half-maximal effective concentration (EC50) is 6.24 µM. Moreover, the outcome in data set [11] and in [17] was inactive. Moreover, the result in data set [12] and in data set [18] was Active. Also, the Activity entry was “Non-toxic” in data set [14], “Non-toxic” in data set [15] and “Toxic” in data set [16]. In [19], the minimum inhibitory concentration (MIC) was 3.13 µM (≈ 1.2 µg/mL).
Turning to `Oc1c(CN2CCN(c3ccc(F)cc3)CC2)ccc2cccnc12`, the inhibition entry in [1] and in data set [3] was “inactive” each time. For the same molecule, the results for the inhibition in data set [2] and in [4] were 58% and 95%, respectively.
On to `Oc1c(CN2CCN(c3ccccn3)CC2)cc(Cl)c2cccnc12`, for which the inhibition entry in [1] and in data set [3] was “inactive” throughout. In addition, the inhibition in [2] was 80%; in [4], 98%.
As for `CN1CCN(Cc2cc(Cl)c3cccnc3c2O)CC1`, the inhibition entry in data set [1], in data set [2] and in data set [3] was “inactive” throughout. Also, in [4], the inhibition was 48%.
Take `O=[N+]([O-])c1cc(CN2CCN(c3ccccc3)CC2)c(O)c2ncccc12`: the inhibition in data set [1] was 88%; in [5], 79%; in [8], “Dose-dependent effect”; in data set [9], 77%; in data set [10], 49%; in data set [13] it was “Dose-dependent effect”. For the same molecule, the inhibition stood at 94% in data set [2], 97% in data set [4], 66% in [3] and 73% in [20]. Also, in [6], the viability was 66.3%. The same molecule displayed an EC50 in data set [7] of 12.4 µM. Moreover, the result in [11] and in [17] was inactive. Besides, the outcome in data set [12] was Active. Besides, the Activity entry in [16] is recorded as “Toxic”. This molecule also gave an MIC in data set [19] of 25 µM (≈ 9.11 µg/mL).
Take `COc1c(CN2CCN(c3ccccc3)CC2)cc(Br)c2cccnc12`: the inhibition entry in [1], in data set [2], in data set [4] and in data set [3] was “inactive” each time.
For the molecule `O=[N+]([O-])c1cc(CN2CCN(c3ccccc3)CC2)c(O)c2ccccc12`, the inhibition entry in data set [1], in data set [2], in data set [4] and in data set [3] was “inactive” throughout.
`COc1c(CN2CCN(c3ccccc3)CC2)cc(Cl)c2cccnc12`: the inhibition result in [1], in data set [2], in data set [4] and in data set [3] was “inactive” in each case.
On to `Oc1c(CN2CCCCC2)cc(Cl)c2cccnc12`, for which the inhibition result in data set [1] and in data set [3] was “inactive” each time. Besides, the inhibition worked out at 8% in data set [2] and 12% in data set [4].
`CC1CN(Cc2cc([N+](=O)[O-])c3cccnc3c2O)CC(C)O1` (stereo not drawn): the inhibition result in [1] and in [3] was “inactive” throughout. For the same molecule, the inhibition in data set [2] was determined as 76%; in [4], 93%.
As for `Cc1cccc(N2CCN(Cc3cc(Br)c4cccnc4c3O)CC2)c1`, the inhibition result in [1] and in data set [3] was “inactive” throughout. For the same molecule, the inhibition was 41% in [2] and 81% in data set [4].
As to `COc1ccccc1N1CCN(Cc2cc([N+](=O)[O-])c3cccnc3c2O)CC1`, the inhibition worked out at 25% in [1], 77% in [2] and 85% in data set [4]. Further, the inhibition entry in data set [3] was “inactive”.
As for `O=[N+]([O-])c1cc(CN2CCC(c3ccccc3)C2)c(O)c2ncccc12` (racemic), the inhibition is 79% in data set [1]; 69% in [5]; “Dose-dependent effect” in data set [8]; 68% in [9]; 47% in data set [10]; “Dose-dependent effect” in [13]. Also, the inhibition in data set [2] came to 95%; in data set [4], 98%; in data set [3], 54%; in data set [20], 64%. Besides, the viability in data set [6] was 92.1%. The outcome in data set [21] and in data set [11] was inactive. The molecule also yielded an EC50 in [7] of 14.6 µM. Also, the outcome in data set [12] was Active. Also, the Activity entry in data set [16] was “Toxic”. This molecule showed an MIC in [19] of 12.5 µM (≈ 4.37 µg/mL).
